Values after ≈ are worked out from the molar mass of the structure shown. Some results are limits rather than exact numbers.

The first assay concerns Human alphaherpesvirus 3. Description: Antiviral activity against varicella zoster virus (VZV) Oka strain in HEL ([…]) cells. The assay is classed as functional. The conditions noted are these: Human alphaherpesvirus 3, HEL; read-out: ED50 (the source's name).
For `O=c1[nH]c(=O)n([C@@H]2S[C@H](CO)[C@@H](O)[C@@H]2O)cc1/C=C/Cl`, the EC50 is greater than 50 µg/mL.
As to `O=c1[nH]c(=O)n([C@H]2S[C@H](CO)[C@@H](O)[C@@H]2O)cc1I`, the EC50 is greater than 50 µg/mL.
Still for that read-out and setting: under `Nc1nc(O)c2ncn([C@@H]3S[C@H](CO)[C@@H](O)[C@@H]3O)c2n1` stands 0.11 µg/mL (≈ 0.368 µM).
Still for that read-out and setting: next, `Nc1nc(N)c2ncn([C@H]3S[C@H](CO)[C@@H](O)[C@@H]3O)c2n1`: greater than 50 µg/mL; `O=c1[nH]c(=O)n([C@H]2S[C@H](CO)[C@@H](O)[C@@H]2O)cc1/C=C/Cl`: greater than 50 µg/mL; `O=c1[nH]c(=O)n([C@@H]2S[C@H](CO)[C@@H](O)[C@@H]2O)cc1/C=C/Br`: 0.2 µg/mL (≈ 0.548 µM).
Same read-out and setting: under `O=c1[nH]c(=O)n([C@H]2S[C@H](CO)[C@@H](O)[C@@H]2O)cc1/C=C/Br` stands greater than 50 µg/mL; under `CCc1cn([C@H]2S[C@H](CO)[C@@H](O)[C@@H]2O)c(=O)[nH]c1=O`, greater than 50 µg/mL; under `Nc1ncnc2c1ncn2[C@H]1S[C@H](CO)[C@@H](O)[C@@H]1O`, greater than 50 µg/mL.
Consider `Cc1cn([C@@H]2S[C@H](CO)[C@@H](O)[C@@H]2O)c(=O)[nH]c1=O`, for which the EC50 turned out to be 6.6 µg/mL (≈ 24.1 µM).

A further assay has as its system CCRF-HSB-2. Description: Antiproliferative effects on CCRF-HSB-2 (human leukemia) cells. The assay is classed as functional, cell-based.
Conditions: not given
An outline of the steps:
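CCRF-HSB-2 cells at 1.1 × 10⁵ cells/mL in RPMI 1640 + 10% FBS. Compound added in medium or PBS as serial 0.5 log₁₀ dilutions. Incubated 3 days at 37 °C, 5% CO₂. MTT then added for another 4 h; formazan solubilized in acidic DMF/SDS. A570 read against 690 nm reference. IC50 read graphically from dose-inhibition curve.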
Consider `O=c1[nH]c(=O)n([C@@H]2S[C@H](CO)[C@@H](O)[C@@H]2O)cc1/C=C/Cl`, for which the IC50 was greater than 100 µg/mL.
For the compound `O=c1[nH]c(=O)n([C@H]2S[C@H](CO)[C@@H](O)[C@@H]2O)cc1I`, the IC50 is greater than 100 µg/mL.
The same measure, in the same setting: under `Nc1nc(O)c2ncn([C@@H]3S[C@H](CO)[C@@H](O)[C@@H]3O)c2n1` stands 0.29 µg/mL (≈ 0.969 µM); under `Nc1nc(N)c2ncn([C@H]3S[C@H](CO)[C@@H](O)[C@@H]3O)c2n1`, greater than 100 µg/mL.
The same measure, in the same setting: next, `O=c1[nH]c(=O)n([C@H]2S[C@H](CO)[C@@H](O)[C@@H]2O)cc1/C=C/Cl`: greater than 100 µg/mL; `O=c1[nH]c(=O)n([C@@H]2S[C@H](CO)[C@@H](O)[C@@H]2O)cc1/C=C/Br`: greater than 100 µg/mL.
Same read-out and setting: under `O=c1[nH]c(=O)n([C@H]2S[C@H](CO)[C@@H](O)[C@@H]2O)cc1/C=C/Br` stands greater than 100 µg/mL; under `CCc1cn([C@H]2S[C@H](CO)[C@@H](O)[C@@H]2O)c(=O)[nH]c1=O`, greater than 100 µg/mL.
As for `Nc1ncnc2c1ncn2[C@H]1S[C@H](CO)[C@@H](O)[C@@H]1O`, the 50% inhibitory concentration (IC50) was greater than 100 µg/mL.
Compound `Cc1cn([C@@H]2S[C@H](CO)[C@@H](O)[C@@H]2O)c(=O)[nH]c1=O` returned an IC50 greater than 100 µg/mL.

A further assay has as its system Human betaherpesvirus 5. The experiment in a line: Antiviral activity against human cytomegalovirus (HCMV) AD 169 strain HEL ([…]) cells. It is filed as functional. The conditions noted are these: Human betaherpesvirus 5, HEL; read-out: ED50 (the source's name). An outline of the steps:
(§1)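 Plaque reduction assay in HEL cells. Strains: HSV-1 VR-3, HSV-2 MS, HCMV AD 169. Run as described earlier.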
As for `O=c1[nH]c(=O)n([C@@H]2S[C@H](CO)[C@@H](O)[C@@H]2O)cc1/C=C/Cl`, the EC50 is greater than 50 µg/mL.
Same read-out and setting: next, `O=c1[nH]c(=O)n([C@H]2S[C@H](CO)[C@@H](O)[C@@H]2O)cc1I`: greater than 50 µg/mL; `Nc1nc(O)c2ncn([C@@H]3S[C@H](CO)[C@@H](O)[C@@H]3O)c2n1`: 0.01 µg/mL (≈ 0.0334 µM).
For `Nc1nc(N)c2ncn([C@H]3S[C@H](CO)[C@@H](O)[C@@H]3O)c2n1`, the EC50 is greater than 50 µg/mL.
Still for that read-out and setting: next, `O=c1[nH]c(=O)n([C@H]2S[C@H](CO)[C@@H](O)[C@@H]2O)cc1/C=C/Cl`: greater than 50 µg/mL.
As to `O=c1[nH]c(=O)n([C@@H]2S[C@H](CO)[C@@H](O)[C@@H]2O)cc1/C=C/Br`, the EC50 was greater than 50 µg/mL.
Same read-out and setting: next, `O=c1[nH]c(=O)n([C@H]2S[C@H](CO)[C@@H](O)[C@@H]2O)cc1/C=C/Br`: greater than 50 µg/mL.
The same measure, in the same setting: under `CCc1cn([C@H]2S[C@H](CO)[C@@H](O)[C@@H]2O)c(=O)[nH]c1=O` stands greater than 50 µg/mL.
The same measure, in the same setting: next, `Nc1ncnc2c1ncn2[C@H]1S[C@H](CO)[C@@H](O)[C@@H]1O`: greater than 50 µg/mL; `Cc1cn([C@@H]2S[C@H](CO)[C@@H](O)[C@@H]2O)c(=O)[nH]c1=O`: 44 µg/mL (≈ 160 µM).

For another assay, the system named is Human alphaherpesvirus 1. The experiment in a line: Antiviral activity against herpes simplex virus-1 VR-3 strain in HEL ([…]) cells. It is filed as functional. The conditions noted are these: Human alphaherpesvirus 1, HEL; read-out: ED50 (the source's name). An outline of the steps: as §1
For the compound `O=c1[nH]c(=O)n([C@@H]2S[C@H](CO)[C@@H](O)[C@@H]2O)cc1/C=C/Cl`, the EC50 was found to be 0.97 µg/mL (≈ 3.02 µM).
Still for that read-out and setting: next, `O=c1[nH]c(=O)n([C@H]2S[C@H](CO)[C@@H](O)[C@@H]2O)cc1I`: greater than 100 µg/mL; `Nc1nc(O)c2ncn([C@@H]3S[C@H](CO)[C@@H](O)[C@@H]3O)c2n1`: 0.49 µg/mL (≈ 1.64 µM).
On the same count and under the same terms, under `Nc1nc(N)c2ncn([C@H]3S[C@H](CO)[C@@H](O)[C@@H]3O)c2n1` stands greater than 100 µg/mL.
For the compound `O=c1[nH]c(=O)n([C@H]2S[C@H](CO)[C@@H](O)[C@@H]2O)cc1/C=C/Cl`, the EC50 is greater than 100 µg/mL.
The same measure, in the same setting: under `O=c1[nH]c(=O)n([C@@H]2S[C@H](CO)[C@@H](O)[C@@H]2O)cc1/C=C/Br` stands 0.82 µg/mL (≈ 2.25 µM); under `O=c1[nH]c(=O)n([C@H]2S[C@H](CO)[C@@H](O)[C@@H]2O)cc1/C=C/Br`, greater than 100 µg/mL.
On the same count and under the same terms, next, `CCc1cn([C@H]2S[C@H](CO)[C@@H](O)[C@@H]2O)c(=O)[nH]c1=O`: greater than 100 µg/mL; `Nc1ncnc2c1ncn2[C@H]1S[C@H](CO)[C@@H](O)[C@@H]1O`: greater than 100 µg/mL; `Cc1cn([C@@H]2S[C@H](CO)[C@@H](O)[C@@H]2O)c(=O)[nH]c1=O`: 0.77 µg/mL (≈ 2.81 µM).

For the next assay, the system named is Human alphaherpesvirus 2. The experiment in a line: Antiviral activity against herpes simplex virus-2 (HSV-2) Ms strain in HEL ([…]) cells. The assay is classed as functional. The conditions noted are these: Human alphaherpesvirus 2, HEL; read-out: ED50 (the source's name). An outline of the steps: as §1
On to `O=c1[nH]c(=O)n([C@@H]2S[C@H](CO)[C@@H](O)[C@@H]2O)cc1/C=C/Cl`, for which the EC50 is 71 µg/mL (≈ 221 µM).
With `O=c1[nH]c(=O)n([C@H]2S[C@H](CO)[C@@H](O)[C@@H]2O)cc1I`, the EC50 is greater than 100 µg/mL.
Regarding `Nc1nc(O)c2ncn([C@@H]3S[C@H](CO)[C@@H](O)[C@@H]3O)c2n1`, the EC50 was 0.59 µg/mL (≈ 1.97 µM).
The same measure, in the same setting: under `Nc1nc(N)c2ncn([C@H]3S[C@H](CO)[C@@H](O)[C@@H]3O)c2n1` stands greater than 100 µg/mL; under `O=c1[nH]c(=O)n([C@H]2S[C@H](CO)[C@@H](O)[C@@H]2O)cc1/C=C/Cl`, greater than 100 µg/mL.
As for `O=c1[nH]c(=O)n([C@@H]2S[C@H](CO)[C@@H](O)[C@@H]2O)cc1/C=C/Br`, the EC50 was found to be 58 µg/mL (≈ 159 µM).
Still for that read-out and setting: next, `O=c1[nH]c(=O)n([C@H]2S[C@H](CO)[C@@H](O)[C@@H]2O)cc1/C=C/Br`: greater than 100 µg/mL; `CCc1cn([C@H]2S[C@H](CO)[C@@H](O)[C@@H]2O)c(=O)[nH]c1=O`: greater than 100 µg/mL; `Nc1ncnc2c1ncn2[C@H]1S[C@H](CO)[C@@H](O)[C@@H]1O`: greater than 100 µg/mL.
The same measure, in the same setting: under `Cc1cn([C@@H]2S[C@H](CO)[C@@H](O)[C@@H]2O)c(=O)[nH]c1=O` stands 4.6 µg/mL (≈ 16.8 µM).

Values taken from ChEMBL document CHEMBL1130421, “A facile, alternative synthesis of 4'-thioarabinonucleosides and their biological activities” (J Med Chem, 1997).
